Source: ChEMBL document CHEMBL1139385, “Structural analysis of ARC-type inhibitor (ARC-1034) binding to protein kinase A catalytic subunit and rational design of bisubstrate analogue inhibitors of basophilic protein kinases” (J Med Chem, 2009)
Where a SMILES comes first, the peptide text is derived from it. [ ]: non-standard residue; d: D form. The star is where a group is joined. Adenosine(5'-uronoyl) = Nc1ncnc2c1ncn2[C@@H]1O[C@H](C(=O)*)[C@@H](O)[C@H]1O; Ahx = NCCCCCC(=O)O

Columns and labels:
[1] = target: RAC-gamma serine/threonine-protein kinase (Homo sapiens, UniProt Q9Y243); settings: 100 nM
RAC-gamma serine/threonine-protein kinase, sequence (Q9Y243 whole entry): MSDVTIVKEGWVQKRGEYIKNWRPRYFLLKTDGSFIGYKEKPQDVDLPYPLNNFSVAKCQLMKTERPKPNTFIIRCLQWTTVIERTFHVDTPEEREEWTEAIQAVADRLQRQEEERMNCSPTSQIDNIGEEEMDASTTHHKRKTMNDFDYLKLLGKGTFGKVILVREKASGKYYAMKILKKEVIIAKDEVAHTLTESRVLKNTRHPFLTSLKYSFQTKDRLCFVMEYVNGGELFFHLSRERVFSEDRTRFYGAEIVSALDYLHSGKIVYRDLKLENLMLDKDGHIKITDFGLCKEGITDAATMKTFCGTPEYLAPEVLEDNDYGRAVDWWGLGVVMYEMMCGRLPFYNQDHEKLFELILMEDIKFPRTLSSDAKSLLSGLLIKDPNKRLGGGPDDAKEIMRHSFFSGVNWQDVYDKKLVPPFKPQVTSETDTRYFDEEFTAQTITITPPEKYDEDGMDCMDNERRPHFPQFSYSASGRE

[2] = target: Serine/threonine-protein kinase D1 (Homo sapiens) (UniProt Q15139); experiment: Inhibition of PKCmu at 100 nM relative to control
How it was run: (§1)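 Activity is expressed as percent inhibition versus control incubations lacking inhibitor. Values are means of duplicate determinations.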

[3] = target: Serine/threonine-protein kinase Sgk1 (Homo sapiens) (UniProt O00141); experiment: Inhibition of SGK1 at 100 nM relative to control
Serine/threonine-protein kinase Sgk1 (Homo sapiens), sequence (O00141 whole entry): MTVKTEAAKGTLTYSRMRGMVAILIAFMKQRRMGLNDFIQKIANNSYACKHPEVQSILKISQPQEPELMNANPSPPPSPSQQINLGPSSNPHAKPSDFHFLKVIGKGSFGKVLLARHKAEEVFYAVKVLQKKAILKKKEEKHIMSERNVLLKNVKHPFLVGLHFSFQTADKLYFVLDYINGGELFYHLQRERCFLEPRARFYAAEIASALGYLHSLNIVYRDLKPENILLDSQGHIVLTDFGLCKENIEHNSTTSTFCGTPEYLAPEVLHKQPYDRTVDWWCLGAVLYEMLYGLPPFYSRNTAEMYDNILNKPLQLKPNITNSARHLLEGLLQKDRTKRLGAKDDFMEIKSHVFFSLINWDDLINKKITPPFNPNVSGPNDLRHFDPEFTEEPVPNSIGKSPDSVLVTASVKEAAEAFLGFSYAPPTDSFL
How it was run: as §1

[4] = target: Serine/threonine-protein kinase PAK 3 (Homo sapiens) (UniProt O75914); experiment: Inhibition of PAK3 at 100 nM relative to control
How it was run: as §1

[5] = target: Glycogen synthase kinase-3 alpha (Homo sapiens) (UniProt P49840); experiment: Inhibition of GSK3alpha at 100 nM relative to control
Glycogen synthase kinase-3 alpha (Homo sapiens), sequence (P49840 2-483 limits assumed): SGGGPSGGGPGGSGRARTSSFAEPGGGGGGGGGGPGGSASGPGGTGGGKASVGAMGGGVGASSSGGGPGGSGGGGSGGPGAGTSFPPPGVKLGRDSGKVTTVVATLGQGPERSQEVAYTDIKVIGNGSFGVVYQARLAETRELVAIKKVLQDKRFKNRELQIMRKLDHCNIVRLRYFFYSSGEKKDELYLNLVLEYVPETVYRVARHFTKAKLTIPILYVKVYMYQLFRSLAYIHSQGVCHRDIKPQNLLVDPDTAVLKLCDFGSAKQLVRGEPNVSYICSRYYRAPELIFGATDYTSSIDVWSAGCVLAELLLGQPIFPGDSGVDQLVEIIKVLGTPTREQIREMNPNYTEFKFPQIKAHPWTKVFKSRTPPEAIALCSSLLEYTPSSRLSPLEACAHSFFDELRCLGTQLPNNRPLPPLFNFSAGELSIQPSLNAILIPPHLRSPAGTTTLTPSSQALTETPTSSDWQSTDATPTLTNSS
How it was run: as §1

[6] = target: Serine/threonine-protein kinase Chk2 (Homo sapiens) (UniProt O96017); experiment: Inhibition of CHK2 at 100 nM relative to control
Serine/threonine-protein kinase Chk2 (Homo sapiens), sequence (O96017 whole entry): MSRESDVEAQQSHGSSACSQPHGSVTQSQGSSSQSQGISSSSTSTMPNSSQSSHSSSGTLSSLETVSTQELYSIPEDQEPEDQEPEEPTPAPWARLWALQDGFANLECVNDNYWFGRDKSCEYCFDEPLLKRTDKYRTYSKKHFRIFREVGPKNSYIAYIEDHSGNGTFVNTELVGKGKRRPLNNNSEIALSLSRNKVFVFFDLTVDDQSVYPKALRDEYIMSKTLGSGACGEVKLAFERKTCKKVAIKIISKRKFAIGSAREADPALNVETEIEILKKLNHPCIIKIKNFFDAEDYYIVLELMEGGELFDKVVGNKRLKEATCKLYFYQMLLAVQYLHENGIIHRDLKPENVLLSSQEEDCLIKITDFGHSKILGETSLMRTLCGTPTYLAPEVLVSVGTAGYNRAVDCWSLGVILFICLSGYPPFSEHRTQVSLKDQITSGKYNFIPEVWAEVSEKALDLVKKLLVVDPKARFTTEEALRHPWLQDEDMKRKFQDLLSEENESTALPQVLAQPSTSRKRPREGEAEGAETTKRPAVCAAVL
How it was run: as §1

[7] = target: Glycogen synthase kinase-3 beta (Homo sapiens) (UniProt P49841); experiment: Inhibition of GSK3-beta at 100 nM relative to control
Glycogen synthase kinase-3 beta (Homo sapiens), sequence (P49841 whole entry, looked up): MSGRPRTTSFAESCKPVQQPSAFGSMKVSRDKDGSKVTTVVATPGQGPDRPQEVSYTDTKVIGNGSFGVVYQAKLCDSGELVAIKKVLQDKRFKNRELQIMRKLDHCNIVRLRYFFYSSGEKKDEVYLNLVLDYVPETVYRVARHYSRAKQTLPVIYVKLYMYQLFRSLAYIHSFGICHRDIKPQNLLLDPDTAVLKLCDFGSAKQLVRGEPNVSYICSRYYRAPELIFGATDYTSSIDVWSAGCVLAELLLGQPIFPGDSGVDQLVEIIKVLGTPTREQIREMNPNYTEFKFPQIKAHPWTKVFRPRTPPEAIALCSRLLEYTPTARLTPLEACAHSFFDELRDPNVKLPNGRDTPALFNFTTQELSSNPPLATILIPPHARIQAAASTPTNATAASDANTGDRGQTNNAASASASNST
How it was run: as §1

[8] = target: Calcium/calmodulin-dependent protein kinase type II subunit alpha (Homo sapiens) (UniProt Q9UQM7); experiment: Inhibition of CaMK2alpha at 100 nM relative to control
Calcium/calmodulin-dependent protein kinase type II subunit alpha (Homo sapiens), sequence (Q9UQM7 whole entry): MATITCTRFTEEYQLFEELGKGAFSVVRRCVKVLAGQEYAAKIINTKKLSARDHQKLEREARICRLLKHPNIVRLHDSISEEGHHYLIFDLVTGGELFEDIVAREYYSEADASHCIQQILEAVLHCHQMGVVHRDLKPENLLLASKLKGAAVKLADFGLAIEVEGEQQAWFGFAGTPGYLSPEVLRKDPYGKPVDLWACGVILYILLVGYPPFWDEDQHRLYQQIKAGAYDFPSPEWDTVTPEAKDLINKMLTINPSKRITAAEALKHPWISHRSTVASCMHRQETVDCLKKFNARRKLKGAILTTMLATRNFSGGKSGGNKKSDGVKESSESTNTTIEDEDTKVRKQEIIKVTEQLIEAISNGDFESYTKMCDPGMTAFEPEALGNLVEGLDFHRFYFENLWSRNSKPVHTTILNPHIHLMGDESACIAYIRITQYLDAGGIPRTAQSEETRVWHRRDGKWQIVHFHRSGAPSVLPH
How it was run: as §1

[9] = target: Protein kinase C iota type (Homo sapiens) (UniProt P41743); experiment: Inhibition of PKCiota at 100 nM relative to control
Protein kinase C iota type (Homo sapiens), sequence (P41743 whole entry): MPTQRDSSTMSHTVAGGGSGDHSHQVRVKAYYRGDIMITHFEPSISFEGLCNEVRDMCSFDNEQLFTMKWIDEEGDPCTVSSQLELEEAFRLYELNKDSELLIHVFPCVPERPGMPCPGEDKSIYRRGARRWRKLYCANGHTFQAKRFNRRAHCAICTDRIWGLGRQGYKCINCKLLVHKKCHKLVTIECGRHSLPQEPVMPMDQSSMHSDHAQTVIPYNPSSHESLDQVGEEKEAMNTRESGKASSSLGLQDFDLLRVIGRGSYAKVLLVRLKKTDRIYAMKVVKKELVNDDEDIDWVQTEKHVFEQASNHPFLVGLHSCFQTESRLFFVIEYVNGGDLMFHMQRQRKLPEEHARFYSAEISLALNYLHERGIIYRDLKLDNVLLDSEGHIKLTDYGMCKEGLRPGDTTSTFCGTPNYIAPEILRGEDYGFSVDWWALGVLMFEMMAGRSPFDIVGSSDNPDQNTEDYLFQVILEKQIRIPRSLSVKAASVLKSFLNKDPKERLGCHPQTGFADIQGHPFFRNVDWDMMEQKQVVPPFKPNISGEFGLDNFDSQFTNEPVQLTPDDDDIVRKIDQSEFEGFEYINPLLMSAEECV
How it was run: as §1

[10] = target: cAMP-dependent protein kinase catalytic subunit alpha (Homo sapiens, UniProt P17612); experiment: Inhibition of PKA catalytic subunit alpha using 100 uM ATP and 30 uM TAMRA-kemptide substrate by fluorometric TLC assay
[11] = target: Protein kinase C theta type (Homo sapiens) (UniProt Q04759); experiment: Inhibition of PKCtheta at 100 nM relative to control
Protein kinase C theta type (Homo sapiens), sequence (Q04759 whole entry, looked up): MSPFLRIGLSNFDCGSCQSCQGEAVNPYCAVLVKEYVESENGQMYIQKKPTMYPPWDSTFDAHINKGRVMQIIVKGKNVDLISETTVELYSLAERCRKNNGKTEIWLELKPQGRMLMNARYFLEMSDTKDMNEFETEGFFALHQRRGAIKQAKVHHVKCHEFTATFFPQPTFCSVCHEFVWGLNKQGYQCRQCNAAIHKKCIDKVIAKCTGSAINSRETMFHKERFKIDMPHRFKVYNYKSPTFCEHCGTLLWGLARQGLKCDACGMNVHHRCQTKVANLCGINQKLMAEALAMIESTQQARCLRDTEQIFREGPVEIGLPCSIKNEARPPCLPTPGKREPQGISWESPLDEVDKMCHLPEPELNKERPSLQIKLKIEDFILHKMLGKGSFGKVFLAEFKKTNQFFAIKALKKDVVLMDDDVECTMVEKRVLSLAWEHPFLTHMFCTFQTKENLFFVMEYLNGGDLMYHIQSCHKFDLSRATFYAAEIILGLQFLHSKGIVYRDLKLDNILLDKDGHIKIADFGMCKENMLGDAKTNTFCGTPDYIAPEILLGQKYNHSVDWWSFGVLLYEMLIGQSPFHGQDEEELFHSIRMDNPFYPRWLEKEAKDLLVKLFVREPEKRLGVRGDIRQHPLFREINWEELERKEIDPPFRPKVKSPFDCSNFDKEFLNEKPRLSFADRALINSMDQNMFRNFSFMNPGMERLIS
How it was run: as §1

[12] = target: Ribosomal protein S6 kinase alpha-5 (Homo sapiens) (UniProt O75582); experiment: Inhibition of MSK1 at 100 nM relative to control
Ribosomal protein S6 kinase alpha-5 (Homo sapiens), sequence (O75582 whole entry, looked up): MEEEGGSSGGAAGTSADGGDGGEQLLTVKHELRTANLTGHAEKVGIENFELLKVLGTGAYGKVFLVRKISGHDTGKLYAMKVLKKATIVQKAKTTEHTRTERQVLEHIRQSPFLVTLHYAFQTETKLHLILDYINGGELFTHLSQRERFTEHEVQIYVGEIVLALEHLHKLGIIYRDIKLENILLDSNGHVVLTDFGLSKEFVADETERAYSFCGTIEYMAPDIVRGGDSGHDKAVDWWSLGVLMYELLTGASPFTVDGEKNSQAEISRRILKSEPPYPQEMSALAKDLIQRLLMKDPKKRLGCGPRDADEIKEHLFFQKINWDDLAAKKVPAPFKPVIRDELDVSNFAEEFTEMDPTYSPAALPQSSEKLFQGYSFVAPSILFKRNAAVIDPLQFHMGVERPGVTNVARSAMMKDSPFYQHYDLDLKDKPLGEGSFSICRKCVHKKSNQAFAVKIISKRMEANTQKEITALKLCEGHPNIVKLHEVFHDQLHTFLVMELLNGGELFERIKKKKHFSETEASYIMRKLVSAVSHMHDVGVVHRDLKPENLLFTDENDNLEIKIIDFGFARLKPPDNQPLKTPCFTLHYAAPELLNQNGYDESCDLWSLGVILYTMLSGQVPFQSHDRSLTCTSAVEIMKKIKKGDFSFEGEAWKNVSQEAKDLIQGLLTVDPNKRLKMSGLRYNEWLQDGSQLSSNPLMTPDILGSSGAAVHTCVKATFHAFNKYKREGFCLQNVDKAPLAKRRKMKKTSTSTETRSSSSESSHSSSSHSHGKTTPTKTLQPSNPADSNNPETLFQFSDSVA
How it was run: as §1

In the case of `N=C(N)NCCC[C@@H](NC(=O)[C@@H](CCCNC(=N)N)NC(=O)[C@@H](CCCNC(=N)N)NC(=O)[C@@H](CCCNC(=N)N)NC(=O)[C@@H](CCCNC(=N)N)NC(=O)[C@@H](CCCNC(=N)N)NC(=O)CCCCCNC(=O)[C@@H](CCCCN)NC(=O)CCCCCNC(=O)[C@H]1O[C@@H](n2cnc3c(N)ncnc32)[C@H](O)[C@@H]1O)C(N)=O` ({Adenosine(5'-uronoyl)-Ahx}-[dK][Ahx][dR][dR][dR][dR][dR][dR]-NH2), the inhibition [1] is reported as 87%, the inhibition [2] is reported as 54% and the inhibition [3] is reported as 89%. For the same compound, the inhibition [4] was 74%, the inhibition [5] was 16% and the inhibition [6] was 62%. It also gave an inhibition [7] of 16%, an inhibition [8] of 5% and an inhibition [9] of 34%. For the same compound, the IC50 [10] was 5.32 nM, the inhibition [11] was 97% and the inhibition [12] was 105%.
